Measured values: ChEMBL document CHEMBL4699473, “Discovery of Bispecific Antagonists of Retinol Binding Protein 4 That Stabilize Transthyretin Tetramers: Scaffolding Hopping, Optimization, and Preclinical Pharmacological Evaluation as a Potential Therapy for Two Common Age-Related Comorbidities” (J Med Chem, 2020)
Converted amounts (≈) assume the structure as drawn. The source made the active and inactive calls. The calls are words filed in the database; no cut-off is given here.

Experiments:
[1] = biological target: T1, Retinol-binding protein 4 (Homo sapiens, UniProt P02753); assay: Displacement of [3H]-all-trans-retinol from biotinylated human urine derived RBP4 measured after 16 hrs by scintillation proximity assay
Transthyretin [2] = biological target: T2, Transthyretin (Homo sapiens, UniProt P02766); assay: Displacement of FITC-diclofenac from human plasma derived TTR measured after overnight incubation by fluorescence polarization assay; type: cell-free
Procedure, shortened: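 Incubated overnight at 4 °C, then fluorescence polarization read. Nonspecific binding defined with 500 μM unlabeled diclofenac.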

[3] = biological target: T1, Retinol-binding protein 4; assay: Displacement of [3H]-all-trans-retinol from MBP-tagged RBP4 (unknown origin) expressed in Escherichia coli assessed as reduction in untagged Eu-labelled TTR-RBP4 interaction measured after overnight incubation by HTRF assay
[4] = Stability in CD-1 mouse liver microsomes assessed as parent compound remaining measured after 30 mins; type: ADME, Microsome; details: 0.5 h
Procedure, shortened: (§1)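 Parent compound remaining after 30 min incubation with human, rat, mouse or cynomolgus monkey liver microsomes, expressed as %.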

[5] = Initial drug level in CD-1 mouse at 2 mg/kg, iv by LC-MS/MS analysis; type: ADME, organism-based; details: in vivo
Procedure, shortened: (§2)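 Drug-naive adult male CD-1 mice, three per group, given a single IV 2 mg/kg dose in 3% dimethylacetamide/45% PEG300/12% ethanol/40% sterile water. Blood compound concentrations followed over time. C0 is the observed concentration at time zero, half-life is from the terminal elimination phase, and Vss is at steady state. Reported as mean (SD).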

[6] = In vivo antagonist activity at TTR-RBP4 complex in CD-1 mouse assessed as reduction in serum RBP4 level at 25 mg/kg, po administered via gavage measured after 24 hrs by ELISA relative to control; type: functional; parameters: scale not given: the % may be the effect or the level left
Procedure, shortened: (§3)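 Male mice received a single oral dose of 25 mg/kg; serum RBP4 was followed over time, with the 6 h and 24 h points reported as % reduction. Three mice per group; values are mean ± SD.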

[7] = Stability in cynomolgus monkey liver microsomes assessed as parent compound remaining measured after 30 mins; type: ADME, Macaca fascicularis, Microsome; details: 0.5 h; procedure, shortened: as §1
[8] = Stability in Sprague-Dawley rat liver microsomes assessed as parent compound remaining measured after 30 mins; type: ADME, Microsome; details: 0.5 h; procedure, shortened: as §1
CYP3A4 = CYP3A4 (Homo sapiens, UniProt P08684); assay: Inhibition of recombinant human CYP3A4 expressed in insect cell microsomes at 10 uM using fluorescence probe as substrate measured after 15 to 45 mins in presence of NADPH by fluorescence assay relative to control; type: ADME, Microsome; details: time 15-45 min
Sequence of CYP3A4 (P08684 whole entry): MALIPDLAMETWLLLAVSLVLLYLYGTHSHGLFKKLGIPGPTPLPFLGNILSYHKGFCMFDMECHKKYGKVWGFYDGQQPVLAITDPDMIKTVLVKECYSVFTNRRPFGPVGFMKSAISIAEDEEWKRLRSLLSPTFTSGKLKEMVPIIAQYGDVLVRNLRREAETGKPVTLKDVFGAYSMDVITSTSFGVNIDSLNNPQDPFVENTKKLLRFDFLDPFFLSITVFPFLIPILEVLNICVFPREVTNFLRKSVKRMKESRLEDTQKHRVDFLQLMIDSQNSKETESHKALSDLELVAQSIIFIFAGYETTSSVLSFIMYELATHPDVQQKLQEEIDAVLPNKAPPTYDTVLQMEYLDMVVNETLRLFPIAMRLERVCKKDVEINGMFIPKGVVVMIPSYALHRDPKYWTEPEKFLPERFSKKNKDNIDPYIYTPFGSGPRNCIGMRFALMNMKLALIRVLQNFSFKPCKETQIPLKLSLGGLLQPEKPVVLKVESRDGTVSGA

[9] = Apparent terminal phase half life in CD-1 mouse at 2 mg/kg, iv by LC-MS/MS analysis; type: ADME, organism-based; details: in vivo; procedure, shortened: as §2
[10] = Apparent terminal phase half life in CD-1 mouse at 5 mg/kg, po administered via gavage by LC-MS/MS analysis; type: ADME, organism-based; details: in vivo
Procedure, shortened: (§4)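 Drug-naive adult male CD-1 mice, three per group, given a single oral 5 mg/kg dose in 2% Tween 80 in 0.9% saline. Compound levels measured in blood over time. Values are the mean (SD) of the PK parameters; %F is derived against the 2 mg/kg IV group.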

[11] = Cmax in CD-1 mouse at 5 mg/kg, po administered via gavage by LC-MS/MS analysis; type: ADME, organism-based; parameters: route oral, dose 5 mg/kg; details: in vivo; procedure, shortened: as §4
[12] = Oral bioavailability in CD-1 mouse at 5 mg/kg administered via gavage by LC-MS/MS analysis; type: ADME, organism-based; details: in vivo; procedure, shortened: as §4
[13] = AUC (infinity) in CD-1 mouse at 5 mg/kg, po administered via gavage by LC-MS/MS analysis; type: ADME, organism-based; parameters: route oral, time infinity, dose 5 mg/kg; details: in vivo; procedure, shortened: as §4
[14] = Kinetic solubility of the compound in pH 7.4 PBS buffer by UV/VIS-HPLC method; type: physicochemical; details: read-out: Kinetic_solubility
Procedure, shortened: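 Kinetic solubility measured in buffer at pH 7.4.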

CYP2D6 = CYP2D6 (Homo sapiens, UniProt P10635); assay: Inhibition of recombinant human CYP2D6 expressed in insect cell microsomes at 10 uM using fluorescence probe as substrate measured after 15 to 45 mins in presence of NADPH by fluorescence assay relative to control; type: ADME, Microsome; details: time 15-45 min
Sequence of CYP2D6 (P10635 whole entry): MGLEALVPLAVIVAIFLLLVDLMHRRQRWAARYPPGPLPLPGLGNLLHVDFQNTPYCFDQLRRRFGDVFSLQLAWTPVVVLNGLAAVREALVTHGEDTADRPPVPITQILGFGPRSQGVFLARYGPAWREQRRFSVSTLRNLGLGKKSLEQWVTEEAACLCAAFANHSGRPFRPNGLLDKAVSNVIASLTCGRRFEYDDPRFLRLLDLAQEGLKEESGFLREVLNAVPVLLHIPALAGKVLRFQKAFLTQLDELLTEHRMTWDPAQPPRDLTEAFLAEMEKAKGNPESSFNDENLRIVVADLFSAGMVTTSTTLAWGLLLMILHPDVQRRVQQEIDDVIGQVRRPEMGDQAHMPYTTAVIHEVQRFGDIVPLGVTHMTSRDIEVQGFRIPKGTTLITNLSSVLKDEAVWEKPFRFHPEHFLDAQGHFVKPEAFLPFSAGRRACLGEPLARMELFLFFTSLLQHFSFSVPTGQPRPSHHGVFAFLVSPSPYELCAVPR

[15] = In vivo antagonist activity at TTR-RBP4 complex in CD-1 mouse assessed as reduction in serum RBP4 level at 25 mg/kg, po administered via gavage measured after 6 hrs by ELISA relative to control; type: functional; parameters: scale not given: the % may be the effect or the level left; procedure, shortened: as §3
[16] = Tmax in CD-1 mouse at 5 mg/kg, po administered via gavage by LC-MS/MS analysis; type: ADME, organism-based; details: in vivo; procedure, shortened: as §4
Transthyretin [17] = biological target: T2, Transthyretin; assay: Stabilization of human His-tagged TTR (Gly21 to Glu147) expressed in HEK293 cells assessed as reduction in acid-induced protein aggregation by measuring increase in TTR monomer level at 50 uM incubated for 72 hrs at pH 4 by Western blot; type: cell-based
Procedure, shortened: (§5)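 Human TTR (2 μL of 167 μM) incubated in 50 mM sodium acetate pH 4.0, 100 mM KCl, with or without 50 μM compound (DMSO vehicle), 72 h at 37 °C. Neutralized with 500 mM sodium phosphate pH 8.0 plus CHAPS, cross-linked, then run on SDS-PAGE and anti-TTR Western blot. Pixel volumes of high-molecular-weight and monomer bands quantified. At least three independent experiments; one-way ANOVA with Holm–Sidak test.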

Transthyretin [18] = biological target: T2, Transthyretin; assay: Stabilization of human His-tagged TTR (Gly21 to Glu147) expressed in HEK293 cells assessed as reduction in acid-induced protein aggregation by measuring reduction in high molecular aggregates at 50 uM incubated for 72 hrs at pH 4 by Western blot analysis relative to control; type: cell-based; procedure, shortened: as §5
[19] = Volume of distribution at steady state in CD-1 mouse at 2 mg/kg, iv by LC-MS/MS analysis; type: ADME, organism-based; details: in vivo; procedure, shortened: as §2
[20] = Stability in human liver microsomes assessed as parent compound remaining measured after 30 mins; type: ADME, Microsome; details: 0.5 h; procedure, shortened: as §1
CYP2C9 = CYP2C9 (Homo sapiens, UniProt P11712); assay: Inhibition of recombinant human CYP2C9 expressed in insect cell microsomes at 10 uM using 7-methoxy-4-trifluoromethylcoumarin as substrate measured after 15 to 45 mins in presence of NADPH by fluorescence assay relative to control; type: ADME, Microsome; details: probe 7-methoxy-4-trifluoromethylcoumarin, time 15-45 min
Sequence of CYP2C9 (P11712 whole entry): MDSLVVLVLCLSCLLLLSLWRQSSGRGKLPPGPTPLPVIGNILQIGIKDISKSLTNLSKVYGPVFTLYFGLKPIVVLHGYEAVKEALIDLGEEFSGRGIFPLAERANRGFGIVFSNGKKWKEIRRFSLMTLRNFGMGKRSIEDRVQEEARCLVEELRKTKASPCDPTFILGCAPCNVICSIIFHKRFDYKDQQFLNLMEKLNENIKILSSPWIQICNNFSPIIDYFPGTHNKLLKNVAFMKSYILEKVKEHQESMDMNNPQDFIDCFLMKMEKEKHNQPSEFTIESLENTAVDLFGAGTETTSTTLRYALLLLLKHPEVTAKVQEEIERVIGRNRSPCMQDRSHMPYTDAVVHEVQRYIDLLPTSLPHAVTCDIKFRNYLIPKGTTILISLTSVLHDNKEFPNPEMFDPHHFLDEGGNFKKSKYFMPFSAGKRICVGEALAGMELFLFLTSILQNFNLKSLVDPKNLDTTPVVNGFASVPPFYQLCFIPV

Mus musculus = assay: Effect on serum TTR level in CD-1 mouse at 25 mg/kg, po administered via gavage; type: functional, organism-based
CYP2C19 = CYP2C19 (Homo sapiens, UniProt P33261); assay: Inhibition of recombinant human CYP2C19 expressed in insect cell microsomes at 10 uM using fluorescence probe as substrate measured after 15 to 45 mins in presence of NADPH by fluorescence assay relative to control; type: ADME, Microsome; details: time 15-45 min
Sequence of CYP2C19 (P33261 whole entry): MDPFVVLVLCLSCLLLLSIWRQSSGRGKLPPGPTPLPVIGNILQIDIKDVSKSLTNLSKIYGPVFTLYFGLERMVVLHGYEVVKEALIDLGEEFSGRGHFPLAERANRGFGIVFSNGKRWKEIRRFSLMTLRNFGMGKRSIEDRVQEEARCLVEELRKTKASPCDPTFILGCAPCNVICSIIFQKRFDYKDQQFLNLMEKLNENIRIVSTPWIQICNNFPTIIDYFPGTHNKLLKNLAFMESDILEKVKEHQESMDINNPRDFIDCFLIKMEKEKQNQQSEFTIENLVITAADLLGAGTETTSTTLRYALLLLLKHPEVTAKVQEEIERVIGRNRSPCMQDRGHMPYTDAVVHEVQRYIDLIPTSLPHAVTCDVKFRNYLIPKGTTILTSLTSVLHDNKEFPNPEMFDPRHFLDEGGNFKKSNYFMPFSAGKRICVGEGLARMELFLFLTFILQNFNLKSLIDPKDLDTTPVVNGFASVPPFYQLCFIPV

## Cc1cc(C(=O)O)nc(N2CCC(COc3cc(C(F)(F)F)cc(C(F)(F)F)c3)C2)n1 (racemic)
[1]
  IC50: 1.6 µM
Transthyretin [2]
  IC50: > 30 µM

## Cc1cc(C(=O)O)nc(N2CCC(COc3ccc(F)cc3C(F)(F)F)C2)n1 (racemic)
[1]
  IC50: 0.24 µM
Transthyretin [2]
  IC50: 3.9 µM
[3]
  IC50: 0.87 µM

## Cc1cc(C(=O)O)nc(N2CCC(COc3ccccc3C(F)(F)F)C2)n1 (racemic)
[4]
  Stabilty: 95%
[5]
  C0: 9129 ng/mL
[6]
  Activity: 64%
[7]
  Stabilty: 103%
[8]
  Stabilty: 93%
CYP3A4
  inhibition at 10 µM: 2.2%
[9]
  beta t1/2: 8.6 h
[10]
  t1/2: 9.9 h
[11]
  Cmax: 3030 ng/mL
[12]
  F: 52%
[13]
  AUC: 52439 ng·h/mL
[14]
  solubility kinetic: 187 µM (≈ 71.5 µg/mL)
CYP2D6
  inhibition at 10 µM: 18.1%
[15]
  Activity: 81%
[16]
  Tmax: 0.83 h
Transthyretin [17]
  Activity: Active
Transthyretin [18]
  fold change (FC): 4.7
[19]
  Vdss: 0.518 L/kg
[20]
  Stabilty: 105%
CYP2C9
  inhibition at 10 µM: 0%
Mus musculus
  Activity: inactive
CYP2C19
  inhibition at 10 µM: 8%

## Cc1cc(C(=O)O)nc(N2CCC(COc3cccc(Cl)c3C(F)(F)F)C2)n1 (racemic)
[1]
  IC50: 0.18 µM
Transthyretin [2]
  IC50: 3.9 µM

## COc1ccc(C(F)(F)F)c(OCC2CCN(c3nc(C)cc(C(=O)O)n3)C2)c1 (racemic)
[1]
  IC50: > 3 µM
Transthyretin [2]
  IC50: > 30 µM

## CC1=C(/C=C/C(C)=C/C=C/C(C)=C/CO)C(C)(C)CCC1
Transthyretin [17]
  Activity: Active

## O=C(O)c1ccc2nc(-c3cc(Cl)cc(Cl)c3)oc2c1
Transthyretin [17]
  Activity: Active
Transthyretin [18]
  fold change (FC): 3.6

## Cc1cc(C(=O)O)nc(N2CC(Oc3ccccc3C(F)(F)F)C2)n1
[1]
  IC50: > 3 µM
